Screening data deposited in PubChem BioAssay by several laboratories.
Hits are enriched below; roughly 11% of the tested compounds scored in any of these assays.
RORA act – activators of human nuclear receptor RORA | CHO-K1 Gal4-RORA LBD luciferase reporter, luminescence; percent increase over mock-subtracted basal signal | activation, % at 10 µM | 65,000 tested, 1.5% active;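 active = activation above the mean of all tested compounds plus 3 SD, cut at about 49% in these data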
D1 allo mod – allosterically modulates the human D1 dopamine receptor; P21728; HEK293 D1, CRE-luciferase, dopamine EC30 potentiation; actives deviate in either direction; B-score at 10 µM; 58,000 tested, 5.9% active;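 active = luminescence count or its row- and column-corrected plate score outside the 99.7% band of the plate's sample wells, on either side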
Target sequence (P21728 whole entry, looked up): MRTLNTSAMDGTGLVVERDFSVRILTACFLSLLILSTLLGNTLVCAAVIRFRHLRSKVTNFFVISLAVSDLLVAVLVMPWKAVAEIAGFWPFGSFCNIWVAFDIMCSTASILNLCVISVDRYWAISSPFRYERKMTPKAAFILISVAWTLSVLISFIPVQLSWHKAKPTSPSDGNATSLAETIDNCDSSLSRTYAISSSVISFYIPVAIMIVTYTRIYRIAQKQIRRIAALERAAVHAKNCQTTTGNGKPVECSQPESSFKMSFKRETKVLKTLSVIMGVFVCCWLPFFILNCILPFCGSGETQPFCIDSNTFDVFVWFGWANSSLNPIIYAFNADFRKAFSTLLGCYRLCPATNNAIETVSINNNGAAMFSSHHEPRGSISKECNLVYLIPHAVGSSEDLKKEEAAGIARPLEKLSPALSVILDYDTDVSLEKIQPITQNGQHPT
Htt clearance – mutant huntingtin protein clearance; AID 853; HeLa Exon1htt(103Q)mCFP, aggregate imaging; zero = plate's median compound well; 47,000 tested, 0.42% active; inhibition, % at 1.5 µM;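 active = inhibition of aggregate fluorescence above about 70%, also judged a hit by eye on the cell image, limit read from the data, passing the limit was not always enough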;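 note: cells exposed to compound for three days before fixation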
M1 antagonist – M1 muscarinic receptor (rat) antagonism; P08482; CHO-M1 cells, Fluo-4 calcium, ACh EC80 antagonist mode; hits give low values; B-score at 10 µM; 64,000 tested, 3.4% active; AID 628;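 active = calcium fluorescence response, raw or row-and-column corrected B-score, differing from the plate sample mean either way at a set confidence level, mostly lower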
SF1 activator – SF-1 (human) activation; Q13285; CHO-K1 Gal4-SF-1 LBD luciferase reporter; % increase over DMSO SF-1-specific signal; activation, % at 10 µM; 65,000 tested, 1.9% active;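 active = activation above the mean activation of all tested compounds plus 3 SD, cut at about 50% in these data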
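Test system: CHO-K1 cells with Gal4–hSF-1 LBD chimera plus Gal4-driven luciferase; Input: 4,000 cells/well; Compound: 10 µM only; Times: 20 h compound treatment, 37 °C; Measured by: steady-glow luciferase luminescence, read after 15 min reagent incubation; Measure: percent activation versus DMSO; Control set: DMSO and mock-transfected background; Replicates: one test per compound.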
M1 agonist – activates the M1 muscarinic receptor. CHO-M1 cells, Fluo-4 calcium fluorescence, agonist mode; hits give high values. B-score at 10 µM. 64,000 tested, 3% active. AID 626;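 active = fluorescence rise, raw or as B-score row- and column-corrected plate score, outside the 99.7% band of its plate's samples, either direction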
M1 antag conf – M1 muscarinic receptor (rat) antagonism, confirmed | AID 677 | calcium response (max-min fluorescence) at 10 µM | shares compounds with M1 antagonist | 1,700 tested, 43% active | CHO-M1 cells, Fluo-4 calcium, ACh EC80 antagonism; hits give low values;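 active = calcium response below the same-plate mean of wells given acetylcholine alone at its 80%-effect dose, minus 3 SD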
mGluR4 antag – mGluR4 (human) activity, M1 antagonist secondary assay. shares compounds with M1 antagonist. CHO-mGluR4 calcium flux, Fluo-4 fluorescence, glutamate EC80; hits give low values. fluorescence response (max-min) at 10 µM. 1,700 tested, 0.9% active. AID 678;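 active = fluorescence response below the plate's average for near-maximal glutamate wells, less 3 SD of those wells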;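 note: raw unnormalized fluorescence span taken in the window right after glutamate addition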
Of the large screens only hits and unclear results are named; the others gave an inactive call (follow-up assays come after a bar, where shown).

Cc1ccc(C2/C(=C(\O)c3ccc4c(c3)OCCO4)C(=O)C(=O)N2CCCN(C)C)o1 (stereo unspecified)	none (no result: D1 allo mod, Htt clearance)
CCCCCOC(=O)Cn1c(N2CCCCCC2)nc2c1c(=O)[nH]c(=O)n2C	none (no result: Htt clearance)
CCN1CCc2c(C#N)c(N3CCOCC3)nc(NCc3ccccc3)c2C1	M1 antagonist -2.2 | M1 antag conf inactive | mGluR4 antag inactive
COc1ccc(OC)c(CNC(=O)C2CCN(C(=O)N(C)C)CC2)c1	M1 antagonist -3.04 (no result: Htt clearance) | M1 antag conf inactive | mGluR4 antag inactive
CC1(C)CC2CC(C)(CN2c2ncnc3ccccc23)C1 (stereo unspecified)	M1 antagonist -2.2 (no result: Htt clearance) | M1 antag conf inactive | mGluR4 antag inactive
CC(=O)Nc1ccc(OCC(O)CN2CCN(c3cc(Cl)ccc3C)CC2)cc1 (stereo unspecified)	none
OC(CN1CCOCC1)CN(c1ccccc1)c1ccccc1 (stereo unspecified)	none
COCCNC(=O)CN1CCN(C(c2ccccc2)c2ccccc2)CC1	M1 antagonist -1.2 | M1 antag conf inactive | mGluR4 antag inactive
CCC1CCCCN1S(=O)(=O)c1ccc(C(=O)Nc2nnc(-c3ccccc3Cl)o2)cc1 (stereo unspecified)	none (no result: Htt clearance)
CCn1c(=N)n(CC(=O)C23CC4CC(CC(C4)C2)C3)c2ccccc21	M1 antagonist -12.1 (no result: Htt clearance) | M1 antag conf 198 | mGluR4 antag inactive
S=c1[nH]nc(-c2ccc(Br)cc2)n1Cc1ccco1	Htt clearance 72.3, M1 antagonist -10.2 | M1 antag conf 326 | mGluR4 antag inactive
CCN1CCCC1CNC(=O)c1cc2c(-c3cccc(OC)c3)nn(C)c2s1 (stereo unspecified)	M1 antagonist -2.84 (no result: Htt clearance) | M1 antag conf inactive | mGluR4 antag inactive
C=CCn1c(N)c(C(=O)NCC2CCCO2)sc1=S (stereo unspecified)	none (no result: Htt clearance)
O=C(NC1CCCCC1)C(c1ccccc1)N1CCCC1 (stereo unspecified)	M1 antagonist -13.2 (no result: Htt clearance) | M1 antag conf 121 | mGluR4 antag inactive
CC(OC(=O)C1CCN(S(=O)(=O)c2ccccc2)CC1)C(=O)Nc1ncc(Cl)cc1Cl (stereo unspecified)	M1 antagonist -1.3 | M1 antag conf inactive | mGluR4 antag inactive
CCN(CC)CCCNC(=O)c1c(O)c2c([nH]c1=O)CCCC2	none (no result: Htt clearance)
Cc1cccc(N(CC(=O)NC2CCCCC2)C(=O)CCC(=O)Nc2cc(C)ccn2)c1	none (no result: Htt clearance)
Cc1ccc(NC(=O)COC(=O)C2CC2C)c(S(=O)(=O)N2CCCCC2)c1 (stereo unspecified)	M1 antagonist -2.83 (no result: Htt clearance) | M1 antag conf inactive | mGluR4 antag inactive
CC(C)(C)c1[nH]nc2c1C(c1cccnc1)C(C#N)=C(N)O2 (stereo unspecified)	M1 antagonist -4.08 | M1 antag conf inactive | mGluR4 antag 163
CCOC(=O)CSc1nnc(Cn2nnc(-c3ccccc3)n2)n1C	none (no result: Htt clearance)
CCC1=NC(c2ccccc2OC)N(O)C1(C)C (stereo unspecified)	M1 antagonist -15 | M1 antag conf 257 | mGluR4 antag inactive
COc1cccc(C(=O)Nc2cc(=O)n(C)c(=O)n2C)c1OC	M1 antagonist -3.8 | M1 antag conf inactive | mGluR4 antag inactive
O=C(CCCSc1nc2ccccc2s1)Nc1nccs1	M1 antagonist -2.72 (no result: Htt clearance) | M1 antag conf inactive | mGluR4 antag inactive
Cn1c(=O)n(C)c2cc(NC(=O)CCl)ccc21	none (no result: RORA act, D1 allo mod, M1 antagonist, SF1 activator, M1 agonist)
CN1CCN(C(=O)CN(Cc2ccc(Cl)cc2)S(C)(=O)=O)CC1	M1 antagonist -2.5 (no result: Htt clearance) | M1 antag conf inactive | mGluR4 antag inactive
O=C(NCCN1CCCCCC1)C1CCN(S(=O)(=O)N2CCOCC2)CC1	M1 antagonist -5.21 | M1 antag conf inactive | mGluR4 antag inactive
COc1ccc(N2CCN(C(=O)CNC(=O)Cn3c(C)cc4ccccc4c3=O)CC2)cc1	M1 antagonist -2.4 (no result: Htt clearance) | M1 antag conf inactive | mGluR4 antag inactive
